Converted amounts (≈) assume the structure as drawn.
Each compound was assayed on Mycobacterium tuberculosis (assay: Antimycobacterial activity against multidrug-resistant Mycobacterium tuberculosis H37Rv after 28 days by agar dilution method). Conditions: 672 h.
Assay type: functional
Method in brief: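 Agar dilution on Middlebrook 7H11 agar with OADC, run in duplicate at pH 7.4. The clinical isolate was resistant to isoniazid, rifampicin, ethambutol and ciprofloxacin. Inoculum from fresh slants was set to 1 mg/mL wet weight in 0.05% Tween 80 saline, diluted 10^-2 to about 10⁷ cfu/mL, and spotted onto 10-fold serial drug dilutions. Incubated at 37 °C and read at 28 days. MIC is the lowest concentration giving complete (99%) growth inhibition.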
`Cc1nnc(Sc2c(-c3ccccc3)nc3ccccc3c2-c2ccccc2)s1` was tested, and the MIC was 30.4 µM (≈ 12.5 µg/mL). Compound `c1ccc(-c2nc3ccccc3c(-c3ccccc3)c2Sc2nnnn2-c2ccccc2)cc1` has an MIC of 54.6 µM (≈ 25 µg/mL). Compound `c1ccc(-c2c(Sc3nnnn3-c3ccccc3)c(-c3ccc4ccccc4c3)nc3ccccc23)cc1` has an MIC of 49.2 µM (≈ 25 µg/mL). Work on `COc1ccc(-c2nc3ccccc3c(-c3ccccc3)c2Sc2nc3ccccc3s2)cc1` yielded an MIC of over 52.4 µM. In the case of `Cc1nnc(Sc2c(-c3ccc(Cl)cc3)nc3ccccc3c2-c2ccccc2)s1`, the MIC is reported as 3.5 µM (≈ 1.56 µg/mL). For `COc1ccc(-c2nc3ccccc3c(-c3ccccc3)c2Sc2nnc(C)s2)cc1`, the MIC was 28.3 µM (≈ 12.5 µg/mL). `CO[C@H]1/C=C/O[C@@]2(C)Oc3c(C)c(O)c4c(O)c(c(/C=N/N5CCN(C)CC5)c(O)c4c3C2=O)NC(=O)/C(C)=C\C=C\[C@H](C)[C@H](O)[C@@H](C)[C@@H](O)[C@@H](C)[C@H](OC(C)=O)[C@@H]1C` [RIFAMPIN] gave an MIC of 0.1 µM (≈ 0.0823 µg/mL). In the case of `Brc1ccc(-c2nc3ccccc3c(-c3ccccc3)c2Sc2nnnn2-c2ccccc2)cc1`, the MIC is reported as 23.3 µM (≈ 12.5 µg/mL). For `Clc1ccc(-c2nc3ccccc3c(-c3ccccc3)c2Sc2nc3ccccc3s2)cc1`, the MIC was 12.9 µM (≈ 6.21 µg/mL). Compound `c1ccc(-c2ccc(-c3nc4ccccc4c(-c4ccccc4)c3Sc3nc4ccccc4s3)cc2)cc1` has an MIC of 47.2 µM (≈ 24.7 µg/mL). `Cc1ccc(-c2nc3ccccc3c(-c3ccccc3)c2Sc2nnc(C)s2)cc1` gave an MIC of 29.4 µM (≈ 12.5 µg/mL). With `NNC(=O)c1ccncc1` [ISONIAZID] the MIC was 0.4 µM (≈ 0.0549 µg/mL). With `c1ccc(-c2nc3ccccc3c(-c3ccccc3)c2Sc2nc3ccccc3s2)cc1` the MIC was 55.9 µM (≈ 25 µg/mL). `Cc1nnc(Sc2c(-c3ccc(Br)cc3)nc3ccccc3c2-c2ccccc2)s1` was tested, and the MIC was 3.2 µM (≈ 1.57 µg/mL). Work on `Clc1ccc(-c2nc3ccccc3c(-c3ccccc3)c2Sc2nnnn2-c2ccccc2)cc1` yielded an MIC of 50.8 µM (≈ 25 µg/mL). Work on `Cc1ccc(-c2nc3ccccc3c(-c3ccccc3)c2Sc2nc3ccccc3s2)cc1` yielded an MIC of 54.3 µM (≈ 25 µg/mL). `Cc1nnc(Sc2c(-c3ccc(-c4ccccc4)cc3)nc3ccccc3c2-c2ccccc2)s1` showed an MIC of 6.4 µM (≈ 3.12 µg/mL). `c1ccc(-c2c(Sc3nc4ccccc4s3)c(-c3ccc4ccccc4c3)nc3ccccc23)cc1` showed an MIC of 50.3 µM (≈ 25 µg/mL). `COc1ccc(-c2nc3ccccc3c(-c3ccccc3)c2Sc2nnnn2-c2ccccc2)cc1` gave an MIC of 51.2 µM (≈ 25 µg/mL). In the case of `Cc1ccc(-c2nc3ccccc3c(-c3ccccc3)c2Sc2nnnn2-c2ccccc2)cc1`, the MIC is reported as 53 µM (≈ 25 µg/mL). With `Cc1nnc(Sc2c(-c3ccc4ccccc4c3)nc3ccccc3c2-c2ccccc2)s1` the MIC was 13.5 µM (≈ 6.23 µg/mL). In the case of `c1ccc(-c2ccc(-c3nc4ccccc4c(-c4ccccc4)c3Sc3nnnn3-c3ccccc3)cc2)cc1`, the MIC is reported as 46.8 µM (≈ 25 µg/mL). `CC[C@@H](CO)NCCN[C@@H](CC)CO` [ETHAMBUTOL] gave an MIC of 7.6 µM (≈ 1.55 µg/mL). `Brc1ccc(-c2nc3ccccc3c(-c3ccccc3)c2Sc2nc3ccccc3s2)cc1` was tested, and the MIC was 5.9 µM (≈ 3.1 µg/mL).
